Laboratory results taken from ChEMBL document CHEMBL4425133, “Discovery and Pharmacokinetic and Pharmacological Properties of the Potent and Selective MET Kinase Inhibitor 1-{6-[6-(4-Fluorophenyl)-[1,2,4]triazolo[4,3-b]pyridazin-3-ylsulfanyl]benzothiazol-2-yl}-3-(2-morpholin-4-ylethyl)urea (SAR125844)” (J Med Chem, 2016).
Values joined by “and” are separate entries in the source; they are usually repeats but may differ in a detail not shown here. Identical values can stand only once.

Assays:
Mus musculus [1] = assay: Inhibition of MET Y1349 phosphorylation in SCID mouse bearing advanced-stage human Hs746T cells at 20 mg/kg, iv administered as single dose after 24 hrs by using MSD assay; assay type: functional
[2] = Blood clearance in advanced solid tumor patient at 50 to 740 mg/m2 during phase-1 trial; assay type: ADME, tissue-based; conditions: human, whole blood
[3] = Oral bioavailability in mouse; assay type: ADME, organism-based; conditions: in vivo
[4] = Volume of distribution at steady state in mouse at 1 mg/kg, iv; assay type: ADME, organism-based; conditions: in vivo, read-out: Vdss
[5] = Volume of distribution at steady state in advanced solid tumor patient at 50 to 740 mg/m2 during phase-1 trial; assay type: ADME; conditions: human, in vivo; read-out: Vdss
[6] = Blood clearance in advanced solid tumor patient at 50 to 740 mg/m2 relative to hepatic blood flow during phase-1 trial; assay type: ADME, tissue-based; conditions: human
[7] = Drug uptake in tumor of SCID mouse bearing advanced-stage human Hs746T cells at 20 mg/kg, iv administered as single dose after 1 to 72 hrs by liquid chromatography-tandem mass spectrometry; assay type: ADME, organism-based, Neoplasm; conditions: in vivo
[8] = molecular target: Hepatocyte growth factor receptor (Homo sapiens, UniProt P08581, L1195V); assay: Inhibition of phosphorylated MET L1195V mutant (unknown origin) pre-incubated for 30 mins before biotinylated poly(glutamate-alanine-tyrosine) peptide addition and measured after 5 mins by HTRF assay
[9] = Clearance in dog at 3 mg/kg, iv relative to hepatic blood flow; assay type: ADME, organism-based, Canis lupus familiaris; conditions: in vivo
[10] = Clearance in mouse at 1 mg/kg, iv relative to hepatic blood flow; assay type: ADME, organism-based; conditions: in vivo
Cytochrome P450 3A4 = Cytochrome P450 3A4 (Homo sapiens, UniProt P08684); assay: Inhibition of human recombinant CYP3A4 co-expressed with human P450 reductase and human b5 reductase assessed as reduction in 7-Hydroxyquinoline production using 7-benzyloxyquinoline as substrate and NADPH incubated for 15 mins by fluorimetry; assay type: ADME
[11] = molecular target: Hepatocyte growth factor receptor (Homo sapiens, UniProt P08581, Y1230H); assay: Inhibition of phosphorylated MET Y1230H mutant (unknown origin) pre-incubated for 30 mins before biotinylated poly(glutamate-alanine-tyrosine) peptide addition and measured after 5 mins by HTRF assay
[12] = Clearance in SCID mouse bearing advanced-stage human Hs746T cells at 20 mg/kg, iv administered as single dose after 1 to 72 hrs by liquid chromatography-tandem mass spectrometry; assay type: ADME, organism-based; conditions: in vivo
[13] = molecular target: T1, Hepatocyte growth factor receptor (Homo sapiens, UniProt P08581); assay: Binding affinity to MET (unknown origin) by isothermal titration calorimetry
[14] = Clearance in dog at 3 mg/kg, iv; assay type: ADME, organism-based, Canis lupus familiaris; conditions: in vivo
[15] = Drug level in advanced solid tumor patient at 50 to 740 mg/m2 during phase-1 trial; assay type: ADME; conditions: human, in vivo
[16] = molecular target: T1, Hepatocyte growth factor receptor; assay: Inhibition of phosphorylated MET in human MKN45 cells assessed as reduction in pMET Y1230/1234/1235 level incubated for 1 hr by ELISA; assay type: cell-based
Outline: (§1)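 MKN-45 is a MET-amplified human gastric tumour cell line.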

[17] = Clearance in rat at 5 mg/kg, iv; assay type: ADME, organism-based; conditions: in vivo
[18] = Clearance in mouse at 1 mg/kg, iv; assay type: ADME, organism-based; conditions: in vivo
[19] = Drug metabolism in human hepatic microsomes at 5 uM incubated for 20 mins in presence of NADPH by liquid chromatography-tandem mass spectrometry; assay type: ADME, Microsome; conditions: liver microsomes, read-out: Drug metabolism
[20] = Volume of distribution at steady state in rat at 5 mg/kg, iv; assay type: ADME, organism-based; conditions: in vivo, read-out: Vdss
[21] = Volume of distribution at steady state in SCID mouse bearing advanced-stage human Hs746T cells at 20 mg/kg, iv administered as single dose after 1 to 72 hrs by liquid chromatography-tandem mass spectrometry; assay type: ADME, organism-based; conditions: in vivo, read-out: Vdss
[22] = Toxicity in advanced solid tumor patient at 50 to 740 mg/m2 during phase-1 trial; conditions: human, in vivo
Mus musculus [23] = assay: Inhibition of MET Y1349 phosphorylation in SCID mouse bearing advanced-stage human Hs746T cells at 20 mg/kg, iv administered as single dose after 4 hrs by using MSD assay; assay type: functional
[24] = AUC in SCID mouse bearing advanced-stage human Hs746T cells at 20 mg/kg, iv administered as single dose after 1 to 72 hrs by liquid chromatography-tandem mass spectrometry; assay type: ADME, organism-based; conditions: in vivo
[25] = Drug distribution in rat at 25 mg/kg administered as [14C[-labeled compound through infusion after 1 to 2 hrs; assay type: ADME, organism-based; conditions: in vivo, iv
[26] = Unbound drug uptake in tumor of SCID mouse bearing advanced-stage human Hs746T cells at 20 mg/kg, iv administered as single dose after 24 hrs by liquid chromatography-tandem mass spectrometry; assay type: ADME, organism-based, Neoplasm; conditions: in vivo
[27] = Drug uptake in tumor of SCID mouse bearing advanced-stage human Hs746T cells at 20 mg/kg, iv administered as single dose after 24 hrs by liquid chromatography-tandem mass spectrometry; assay type: ADME, organism-based, Neoplasm; conditions: read-out: Drug uptake
[28] = Terminal half life in mouse at 1 mg/kg, iv […]; assay type: ADME, organism-based; conditions: in vivo, read-out: beta t1/2 (converted)
[29] = Clearance in rat at 5 mg/kg, iv relative to hepatic blood flow; assay type: ADME, organism-based; conditions: in vivo
[30] = Lipophilicity, log D of the compound by HPLC method; assay type: physicochemical
[31] = molecular target: Hepatocyte growth factor receptor (Homo sapiens, UniProt P08581, M1250T); assay: Inhibition of phosphorylated MET M1250T mutant (unknown origin) pre-incubated for 30 mins before biotinylated poly(glutamate-alanine-tyrosine) peptide addition and measured after 5 mins by HTRF assay
[32] = Terminal half life in dog at 3 mg/kg, iv; assay type: ADME, organism-based, Canis lupus familiaris; conditions: in vivo, read-out: beta t1/2 (converted)
[33] = Drug distribution in rat tumor at 25 mg/kg administered as [14C[-labeled compound through infusion after 1 to 2 hrs; assay type: ADME, organism-based, Neoplasm; conditions: in vivo, iv
[34] = molecular target: T1, Hepatocyte growth factor receptor; assay: Inhibition of wild type phosphorylated MET (unknown origin) pre-incubated for 30 mins before biotinylated poly(glutamate-alanine-tyrosine) peptide addition and measured after 5 mins by HTRF assay
[35] = Volume of distribution at steady state in dog at 3 mg/kg, iv; assay type: ADME, organism-based, Canis lupus familiaris; conditions: in vivo, read-out: Vdss
[36] = Protein binding in plasma of SCID mouse bearing advanced-stage human Hs746T cells at 20 mg/kg, iv administered as single dose after 24 hrs by liquid chromatography-tandem mass spectrometry; assay type: ADME, organism-based; conditions: read-out: PPB (converted)
in vivo = conditions: SCID, mouse, tumor/plasma, iv, 20 mg/kg
[37] = Apparent permeability from apical to basolateral side in human Caco2/TC7 cells at 20 uM by liquid chromatography-tandem mass spectrometry; conditions: Caco-2
[38] = Terminal half life in rat at 5 mg/kg, iv […]; assay type: ADME, organism-based; conditions: in vivo, read-out: beta t1/2 (converted)
MKN-45 = assay: Antiproliferative activity against human MKN45 cells assessed as reduction in [14C]-thymidine incorporation incubated for 96 hrs by beta counting method; assay type: functional, cell-based; conditions: MKN-45, 96 h; outline: as §1
Mus musculus [39] = assay: Inhibition of MET Y1349 phosphorylation in SCID mouse bearing advanced-stage human Hs746T cells at 20 mg/kg, iv administered as single dose after 48 hrs by using MSD assay; assay type: functional
[40] = Equilibrium solubility in phosphate buffer in presence of 10% Labrasol at pH 7.4; assay type: physicochemical; conditions: phosphate buffer with 10% Labrasol
[41] = Terminal half life in advanced solid tumor patient at 50 to 740 mg/m2 during phase-1 trial; assay type: ADME; conditions: human, in vivo; read-out: beta t1/2 (converted)
Mus musculus [42] = assay: Inhibition of MET Y1349 phosphorylation in SCID mouse bearing advanced-stage human Hs746T cells at 20 mg/kg, iv administered as single dose after 4 to 48 hrs by using MSD assay; assay type: functional, organism-based; conditions: TDE = time-dependent effect
[43] = Equilibrium solubility in phosphate buffer in absence of 10% Labrasol at pH 7.4; assay type: physicochemical

T1 sequence (P08581 whole entry): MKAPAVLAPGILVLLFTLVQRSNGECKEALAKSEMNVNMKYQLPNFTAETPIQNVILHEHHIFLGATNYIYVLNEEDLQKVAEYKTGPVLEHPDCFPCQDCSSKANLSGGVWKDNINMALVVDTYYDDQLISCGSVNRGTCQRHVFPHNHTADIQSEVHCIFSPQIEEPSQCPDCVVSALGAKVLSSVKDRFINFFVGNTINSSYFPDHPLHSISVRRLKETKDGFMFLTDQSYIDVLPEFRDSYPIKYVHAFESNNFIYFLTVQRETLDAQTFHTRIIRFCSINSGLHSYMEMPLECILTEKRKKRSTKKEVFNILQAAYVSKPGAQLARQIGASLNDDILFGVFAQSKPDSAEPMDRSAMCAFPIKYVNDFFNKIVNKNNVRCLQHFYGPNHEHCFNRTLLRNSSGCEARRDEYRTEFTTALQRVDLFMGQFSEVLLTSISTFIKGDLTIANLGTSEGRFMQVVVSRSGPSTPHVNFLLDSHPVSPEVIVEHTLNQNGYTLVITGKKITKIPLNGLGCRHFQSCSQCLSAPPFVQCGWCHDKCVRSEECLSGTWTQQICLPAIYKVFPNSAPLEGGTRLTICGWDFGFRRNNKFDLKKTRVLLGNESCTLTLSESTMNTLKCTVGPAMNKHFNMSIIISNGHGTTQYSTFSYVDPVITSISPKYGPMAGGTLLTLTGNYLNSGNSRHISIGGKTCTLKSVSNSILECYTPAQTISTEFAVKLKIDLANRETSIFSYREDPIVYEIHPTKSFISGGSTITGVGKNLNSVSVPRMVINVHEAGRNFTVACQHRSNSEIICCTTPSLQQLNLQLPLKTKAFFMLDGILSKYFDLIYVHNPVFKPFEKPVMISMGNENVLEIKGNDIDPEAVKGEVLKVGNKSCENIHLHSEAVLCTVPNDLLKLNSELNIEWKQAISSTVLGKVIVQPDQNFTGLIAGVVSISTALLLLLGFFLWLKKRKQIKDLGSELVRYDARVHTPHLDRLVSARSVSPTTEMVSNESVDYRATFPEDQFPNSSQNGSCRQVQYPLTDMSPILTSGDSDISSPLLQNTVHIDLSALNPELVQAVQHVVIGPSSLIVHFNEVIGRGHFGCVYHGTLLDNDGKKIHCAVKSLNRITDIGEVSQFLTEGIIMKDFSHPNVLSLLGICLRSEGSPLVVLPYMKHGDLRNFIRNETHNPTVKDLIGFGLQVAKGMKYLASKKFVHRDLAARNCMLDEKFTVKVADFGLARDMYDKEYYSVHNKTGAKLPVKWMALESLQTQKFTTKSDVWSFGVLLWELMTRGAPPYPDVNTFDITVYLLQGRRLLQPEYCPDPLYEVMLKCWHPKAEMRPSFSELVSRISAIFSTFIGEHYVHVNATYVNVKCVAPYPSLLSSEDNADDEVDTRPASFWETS
Chain of Hepatocyte growth factor receptor (Homo sapiens, UniProt P08581, M1250T) (P08581 25-1390 M1250T limits assumed): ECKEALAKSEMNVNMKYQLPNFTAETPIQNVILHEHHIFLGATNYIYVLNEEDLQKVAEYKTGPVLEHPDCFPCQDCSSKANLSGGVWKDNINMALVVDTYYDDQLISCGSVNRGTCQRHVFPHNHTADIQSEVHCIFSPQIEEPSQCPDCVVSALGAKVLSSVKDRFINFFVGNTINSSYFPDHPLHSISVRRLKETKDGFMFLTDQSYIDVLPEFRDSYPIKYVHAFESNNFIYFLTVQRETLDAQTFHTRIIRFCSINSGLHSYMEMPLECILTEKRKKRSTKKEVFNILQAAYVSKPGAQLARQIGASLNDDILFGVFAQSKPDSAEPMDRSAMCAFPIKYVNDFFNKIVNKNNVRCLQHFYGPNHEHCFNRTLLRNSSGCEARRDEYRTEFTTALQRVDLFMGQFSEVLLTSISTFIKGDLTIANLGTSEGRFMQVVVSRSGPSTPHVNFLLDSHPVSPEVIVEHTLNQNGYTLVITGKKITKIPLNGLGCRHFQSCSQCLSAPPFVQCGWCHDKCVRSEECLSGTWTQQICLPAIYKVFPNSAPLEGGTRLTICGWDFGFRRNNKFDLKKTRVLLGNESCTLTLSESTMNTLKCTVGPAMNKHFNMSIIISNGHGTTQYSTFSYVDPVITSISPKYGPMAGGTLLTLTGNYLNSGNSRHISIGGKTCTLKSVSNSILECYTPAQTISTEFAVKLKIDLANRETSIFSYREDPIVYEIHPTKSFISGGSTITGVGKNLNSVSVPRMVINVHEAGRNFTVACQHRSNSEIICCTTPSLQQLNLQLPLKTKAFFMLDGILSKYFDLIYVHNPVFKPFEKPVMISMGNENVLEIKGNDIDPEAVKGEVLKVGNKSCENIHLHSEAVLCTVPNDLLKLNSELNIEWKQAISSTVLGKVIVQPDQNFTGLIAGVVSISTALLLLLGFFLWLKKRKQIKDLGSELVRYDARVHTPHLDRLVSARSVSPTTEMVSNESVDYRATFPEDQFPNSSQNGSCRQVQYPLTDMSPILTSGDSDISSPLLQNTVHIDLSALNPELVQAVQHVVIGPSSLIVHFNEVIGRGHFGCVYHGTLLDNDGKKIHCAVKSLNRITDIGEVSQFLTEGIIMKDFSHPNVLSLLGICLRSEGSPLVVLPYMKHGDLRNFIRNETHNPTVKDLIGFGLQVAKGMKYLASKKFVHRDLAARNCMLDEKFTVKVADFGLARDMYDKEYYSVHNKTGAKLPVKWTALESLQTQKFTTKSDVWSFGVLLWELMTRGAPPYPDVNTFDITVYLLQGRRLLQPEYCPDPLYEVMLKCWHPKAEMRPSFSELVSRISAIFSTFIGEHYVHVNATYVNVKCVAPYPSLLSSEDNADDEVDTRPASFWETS
Chain of Cytochrome P450 3A4 (P08684 whole entry): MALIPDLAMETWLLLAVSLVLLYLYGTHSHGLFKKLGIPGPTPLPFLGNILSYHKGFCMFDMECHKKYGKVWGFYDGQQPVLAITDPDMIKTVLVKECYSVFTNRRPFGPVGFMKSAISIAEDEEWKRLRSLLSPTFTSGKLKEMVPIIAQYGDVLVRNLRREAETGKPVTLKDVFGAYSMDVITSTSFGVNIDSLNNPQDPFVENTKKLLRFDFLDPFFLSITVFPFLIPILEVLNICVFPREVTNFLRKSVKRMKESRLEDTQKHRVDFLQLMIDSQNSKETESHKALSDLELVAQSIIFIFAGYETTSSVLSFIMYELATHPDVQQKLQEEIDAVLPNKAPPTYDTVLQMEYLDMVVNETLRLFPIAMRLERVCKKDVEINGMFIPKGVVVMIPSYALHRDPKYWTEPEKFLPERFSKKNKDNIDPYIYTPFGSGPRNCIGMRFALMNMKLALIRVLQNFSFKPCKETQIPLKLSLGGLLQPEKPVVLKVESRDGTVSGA
Chain of Hepatocyte growth factor receptor (Homo sapiens, UniProt P08581, Y1230H) (P08581 25-1390 Y1230H limits assumed): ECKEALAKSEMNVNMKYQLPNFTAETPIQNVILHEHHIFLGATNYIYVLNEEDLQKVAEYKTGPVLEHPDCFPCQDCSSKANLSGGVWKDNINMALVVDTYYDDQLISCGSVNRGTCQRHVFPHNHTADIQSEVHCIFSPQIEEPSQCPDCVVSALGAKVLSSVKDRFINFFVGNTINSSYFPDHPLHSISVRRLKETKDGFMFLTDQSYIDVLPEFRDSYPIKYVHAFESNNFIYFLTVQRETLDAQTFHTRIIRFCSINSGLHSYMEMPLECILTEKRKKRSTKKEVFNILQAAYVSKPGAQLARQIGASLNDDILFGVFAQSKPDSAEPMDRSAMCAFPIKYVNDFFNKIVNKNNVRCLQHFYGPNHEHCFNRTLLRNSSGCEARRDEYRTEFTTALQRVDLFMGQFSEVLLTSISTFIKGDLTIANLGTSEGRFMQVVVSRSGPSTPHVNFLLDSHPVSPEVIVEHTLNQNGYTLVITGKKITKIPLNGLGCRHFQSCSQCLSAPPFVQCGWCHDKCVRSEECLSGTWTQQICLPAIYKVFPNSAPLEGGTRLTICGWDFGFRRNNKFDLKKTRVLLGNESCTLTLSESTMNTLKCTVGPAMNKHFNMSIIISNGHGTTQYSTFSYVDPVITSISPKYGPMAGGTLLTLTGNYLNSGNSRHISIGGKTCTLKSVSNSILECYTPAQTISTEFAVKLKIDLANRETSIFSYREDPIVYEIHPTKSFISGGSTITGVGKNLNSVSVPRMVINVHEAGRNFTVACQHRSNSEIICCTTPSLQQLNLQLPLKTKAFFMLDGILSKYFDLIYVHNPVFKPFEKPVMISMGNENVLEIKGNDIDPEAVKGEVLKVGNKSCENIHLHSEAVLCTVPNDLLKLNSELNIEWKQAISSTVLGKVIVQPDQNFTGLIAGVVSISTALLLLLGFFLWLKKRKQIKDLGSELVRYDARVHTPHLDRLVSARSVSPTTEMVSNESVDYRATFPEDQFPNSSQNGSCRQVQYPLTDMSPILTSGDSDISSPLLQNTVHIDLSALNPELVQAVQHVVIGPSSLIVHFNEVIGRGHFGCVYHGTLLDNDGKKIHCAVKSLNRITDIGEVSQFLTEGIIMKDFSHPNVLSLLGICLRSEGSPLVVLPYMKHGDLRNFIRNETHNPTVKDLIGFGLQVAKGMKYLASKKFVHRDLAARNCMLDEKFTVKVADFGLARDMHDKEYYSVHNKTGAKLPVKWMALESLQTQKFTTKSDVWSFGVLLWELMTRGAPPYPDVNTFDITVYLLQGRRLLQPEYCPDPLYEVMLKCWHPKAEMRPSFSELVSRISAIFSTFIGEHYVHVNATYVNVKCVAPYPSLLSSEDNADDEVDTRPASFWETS

With O=C(NCCN1CCOCC1)Nc1nc2ccc(Sc3nnc4ccc(-c5ccc(F)cc5)nn34)cc2s1 [SAR-125844] the inhibition in vivo at 20 mg/kg (Mus musculus [1]) was 80%, the clearance [2] was 565 mL/min and 8.33 mL/min/kg and the bioavailability [3] was 2%. For the same compound, the Vd [4] was 3.2 L/kg, the Vd [5] was 505 L and 7.2 L/kg and the CL [6] was 37%. For the same compound, the Drug uptake [7] was “Active”, the IC50 [8] was 64 nM and the CL [9] was 20%. The CL [10] was 54%, the IC50 (Cytochrome P450 3A4) was over 200000 nM and the IC50 [11] was 204 nM. It also gave a clearance [12] of 51.7 mL/min/kg, a Kd [13] of 0.9 nM and a clearance [14] of 8.33 mL/min/kg. For the same compound, the Drug uptake [15] was “Dose-dependent effect”, the IC50 [16] was 5 nM and the clearance [17] was 25 mL/min/kg. For the same compound, the clearance [18] was 46.7 mL/min/kg, the metabolised at 20 min, 5 µM [19] was 23% and the Vd [20] was 2.9 L/kg. For the same compound, the Vd [21] was 4.2 L/kg, the MTD [22] was 570 mg/m2 and the inhibition in vivo at 20 mg/kg (Mus musculus [23]) was 96%. The AUC [24] was 6190 ng·h/mL, the Drug uptake [25] was “Active” and the “Drug uptake(free)” value [26] was 2 nM. For the same compound, the concentration at 24 h [27] was 300 ng/mL, the half-life [28] was 4.8 h and the CL [29] was 36%. The logD [30] was 4.2, the IC50 [31] was 6 nM and the half-life [32] was 3.8 h. For the same compound, the Drug uptake [33] was “Active”, the IC50 [34] was 4 nM and the Vd [35] was 1.3 L/kg. For the same compound, the fraction unbound at 24 h [36] was 0.0033, the Kp (in vivo) was 8.1 and the Papp A→B at 20 µM [37] was 0.9 ×10⁻⁶ cm/s. It also gave a half-life [38] of 3.6 h, an IC50 (MKN-45) of 7 nM and an inhibition in vivo at 20 mg/kg (Mus musculus [39]) of 61%. The solubility thermodynamic [40] was 500 µM, the half-life [41] was 15.9 h and the inhibition (Mus musculus [42]) was “Tde”. For the same compound, the solubility thermodynamic [43] was under 1 µM.
